Here are results for three compounds from ChEMBL document CHEMBL1926614, “Substituted thiazoles V. synthesis and antitumor activity of novel thiazolo[2,3-b]quinazoline and pyrido[4,3-d]thiazolo[3,2-a]pyrimidine analogues” (2012).

Common to all, as to format: functional
Assay [1] in a line: Cytotoxicity against human melanoma cells after 48 hrs by coulter counting. The note with it: Melanoma cell; for CC50: read-out: LC50 (the source's name). In short, it runs like this:
(§1)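 NCI 60-cell-line panel covering nine tumour subpanels, tested over a 5-log dose range. Compounds were dissolved in DMSO and diluted in phosphate-buffered saline to a final DMSO below 1%. Wells held 6 × 10⁴ cells/ml and were run in duplicate. Controls contained PBS and DMSO at matching dilutions. Incubation was at 37 °C in humidified 5% CO₂. GI₅₀, TGI and LC₅₀ were reported.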

The nature of assay [2]: Cytotoxicity against human ovarian cancer cells after 48 hrs by coulter counting. The note with it: Cancer cell lines; for CC50: read-out: LC50 (the source's name). The gist of the method:
as §1

Another assay has as its system CCRF-CEM. The experiment in a line: Growth inhibition of human CCRF-CEM cells at 10 uM after 48 hrs by coulter counting. The note with it: read-out: GI. The gist of the method:
(§2)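 Single-dose primary screen across the full NCI 60-cell-line panel. Stocks were made in DMSO and diluted in PBS to a final DMSO below 1%. Cultures at 6 × 10⁴ cells/ml were run in duplicate wells alongside PBS/DMSO vehicle controls at 37 °C in humidified 5% CO₂. Data were expressed as percent growth of treated cells.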

Another assay has as its system MOLT-4. The experiment in a line: Growth inhibition of human MOLT4 cells at 10 uM after 48 hrs by coulter counting. The note with it: for inhibition of growth at 10 µM: MOLT-4, 48 h, read-out: GI. The gist of the method:
as §2

The subject of the next assay is RPMI-8226. Description: Growth inhibition of human RPMI8226 cells at 10 uM after 48 hrs by coulter counting. The gist of the method:
as §2

A further assay relates to SR. Description: Growth inhibition of human SR cells at 10 uM after 48 hrs by coulter counting. In short, it runs like this: (§3)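 Single-dose screen in the NCI 60 human tumor cell line panel (nine subpanels). Compounds dissolved in DMSO and diluted in phosphate buffered saline, keeping final DMSO below 1%. Added in duplicate wells to cells at 6 × 10⁴ cells/ml. Controls held PBS and DMSO at matching dilutions. Incubated at 37 °C, humidified, 5% CO₂. Reported as percent growth of treated cells.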

For the next assay, the system named is KM12. Description: Growth inhibition of human KM12 cells at 10 uM after 48 hrs by coulter counting. In short, it runs like this:
as §2

A further assay concerns SF-268. Description: Growth inhibition of human SF268 cells at 10 uM after 48 hrs by coulter counting. Conditions: SF-268, 48 h, read-out: GI. The gist of the method: as §2
The next assay has as its system SF-295. The experiment in a line: Growth inhibition of human SF295 cells at 10 uM after 48 hrs by coulter counting. The note with it: SF-295, 48 h, read-out: GI. The gist of the method: as §2
A further assay deals with SNB-19. The experiment in a line: Growth inhibition of human SNB19 cells at 10 uM after 48 hrs by coulter counting. The note with it: SNB-19, 48 h, read-out: GI. In short, it runs like this: as §2
For the next assay, the system named is U-251. The experiment in a line: Growth inhibition of human U251 cells at 10 uM after 48 hrs by coulter counting. The note with it: for inhibition of growth at 10 µM: U-251, 48 h, read-out: GI. The gist of the method: as §3
The subject of a further assay is LOX IMVI. Description: Growth inhibition of human LOXIMVI cells at 10 uM after 48 hrs by coulter counting. The gist of the method: as §2
In a further assay the test system is SK-MEL-28. The experiment in a line: Growth inhibition of human SK-MEL-28 cells at 10 uM after 48 hrs by coulter counting. Conditions: SK-MEL-28, 48 h, read-out: GI. In short, it runs like this: as §2
The subject of a further assay is NCI/ADR-RES. Description: Growth inhibition of human NCI/ADR-RES cells at 10 uM after 48 hrs by coulter counting. The note with it: for inhibition of growth at 10 µM: read-out: GI. The gist of the method: as §2
The next assay relates to ACHN. Description: Growth inhibition of human ACHN cells at 10 uM after 48 hrs by coulter counting. The note with it: for inhibition of growth at 10 µM: read-out: GI. The gist of the method:
as §2

A further assay concerns CAKI-1. Description: Growth inhibition of human Caki1 cells at 10 uM after 48 hrs by coulter counting. The gist of the method:
as §2

The next assay concerns BT-549. The experiment in a line: Growth inhibition of human BT549 cells at 10 uM after 48 hrs by coulter counting. Conditions: BT-549, 48 h, read-out: GI. The gist of the method: as §2
For another assay, the system named is 786-0. The experiment in a line: Growth inhibition of human 786-0 cells at 10 uM after 48 hrs by coulter counting. Conditions: 786-0, 48 h, read-out: GI. In short, it runs like this: as §2

Calls of active or inactive are those of the source. No cut-off for these calls is given here.

By GI50 is commonly meant the concentration that inhibits growth by half. A higher GI50 goes with lower sensitivity of the cells. The term TGI denotes the concentration giving total growth inhibition. Take `CCN1CC2=C(N=C3SC=C(C)N3C2c2ccc(OC)c(OC)c2)/C(=C/c2ccc(OC)c(OC)c2)C1` (stereo unspecified): the GI50 in assay [1] amounted to 2.7 µM; in assay [2], 3.8 µM. In addition, the TGI came to 10.8 µM in [1] and 49.7 µM in [2]. Further, the CC50 was 54.4 µM in assay [1] and over 100 µM in assay [2]. For the same compound, the inhibition of growth at 10 µM in the assay with CCRF-CEM turned out to be 97.8%; with SF-268 it was 89.4%; with SF-295, 69.2%; with SNB-19, 61%; in the assay with U-251, 97.9%; with SK-MEL-28, 96.5%. The inhibition of growth at 10 µM amounted to 57% in the assay with BT-549 and 69.9% in the assay with 786-0. The “growth inhibition (GI)” value in the assay on MOLT-4, in the assay with RPMI-8226, with SR, in the assay on KM12, in the assay on LOX IMVI and with NCI/ADR-RES was “Active” each time. Also, the “growth inhibition (GI)” value with ACHN and with CAKI-1 was “Active” in each case.
`CCN1CC2=C(N=C3SC=CN3C2c2ccc(OC)cc2)/C(=C/c2ccc(OC)cc2)C1` (stereo unspecified): the GI50 in [1] is 3.5 µM; in [2], 2.8 µM. In addition, the TGI in assay [1] turned out to be 10.9 µM; in assay [2], 22.5 µM. Further, the CC50 was 55 µM in [1] and 74.7 µM in assay [2]. Moreover, the inhibition of growth at 10 µM in the assay with CCRF-CEM is 97.3%; in the assay with MOLT-4, 90.4%; with SF-268, 85.5%; in the assay on SF-295, 71.8%; in the assay on SNB-19, 68.3%; with SK-MEL-28, 10.9%. Moreover, the inhibition of growth at 10 µM with NCI/ADR-RES is 76.9%; with ACHN, 83%; in the assay on CAKI-1 (CAKI-1, 48 h, read-out: GI), 78.3%; in the assay with BT-549, 55.2%; in the assay on 786-0 it was 53.2%. Besides, the “growth inhibition (GI)” value in the assay on RPMI-8226, with SR, with KM12, in the assay on U-251 and with LOX IMVI was “Active” in each case.
For the compound `CCN1CC2=C(N=C3SC=CN3C2c2ccc(OC)c(OC)c2)/C(=C/c2ccc(OC)c(OC)c2)C1` (stereo unspecified), the GI50 was 3.4 µM in assay [1] and 3.2 µM in assay [2]. The results for the TGI in assay [1] and in assay [2] were 10.1 µM and 48.9 µM, respectively. In addition, the CC50 in [1] was determined as 44.6 µM; in [2], 90.5 µM. For the same compound, the inhibition of growth at 10 µM was 94% in the assay on CCRF-CEM; 67.9% in the assay on MOLT-4; 76% in the assay on SF-268; 82.2% with SF-295; 52.9% with SNB-19; 90% in the assay with U-251. Further, the inhibition of growth at 10 µM with SK-MEL-28 was 61.3%; in the assay on NCI/ADR-RES, 91.2%; in the assay with ACHN, 79.5%; with BT-549, over 10%; with 786-0, over 10%. Besides, the “growth inhibition (GI)” value with RPMI-8226, in the assay with SR, with KM12, in the assay on LOX IMVI and with CAKI-1 was “Active” in each case.
